About 5,400 (1.5%) of roughly 360,000 compounds were called active. For the sample, actives were picked, then their nearest neighbours and some compounds at random. Values without a mark were called inactive.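 How the source made its calls: active means inhibition above a per-plate cutoff, the mean inhibition of test compounds on that plate plus 3 SD (cut at about 49% in these data); inactive means the rest.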

Sequence of Trace amine-associated receptor 1 (Homo sapiens) (Q96RJ0 whole entry, looked up): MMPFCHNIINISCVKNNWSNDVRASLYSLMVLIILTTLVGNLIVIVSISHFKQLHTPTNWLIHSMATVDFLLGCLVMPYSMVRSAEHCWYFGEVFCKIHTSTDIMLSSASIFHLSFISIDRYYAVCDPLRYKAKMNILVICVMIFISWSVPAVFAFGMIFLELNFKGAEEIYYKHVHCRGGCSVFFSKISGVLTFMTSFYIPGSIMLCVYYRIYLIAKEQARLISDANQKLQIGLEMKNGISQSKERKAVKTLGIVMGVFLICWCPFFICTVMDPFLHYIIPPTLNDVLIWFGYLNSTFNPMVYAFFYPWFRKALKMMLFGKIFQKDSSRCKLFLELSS

This test deals with Trace amine-associated receptor 1 (Homo sapiens) (UniProt Q96RJ0). The experiment in a line: human TAAR1 antagonists, primary screen, Fluo-8 calcium fluorescence, CHO RD-HGA16 cells (AID 624466).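 Further: 0% = DMSO plus EC80 beta-PEA response and 100% = DMSO alone without agonist.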 The following applies: CHO RD-HGA16 TAAR1, Fluo-8 calcium fluorescence, antagonist; at 3 µM; stronger effect = higher value. The essentials:
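Material: CHO RD-HGA16 cells bearing hTAAR1; compound dosing: one-point dosing, 3 µM nominal final; schedule: dye loading 75 min at 37 °C, then 30 min room temperature; measured by: calcium fluorescence with Fluo-8; control set: vehicle and agonist controls; replication: n of 1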
Regarding `CC(C)C(=O)Nc1ccc2c3c(cccc13)CC2`, the inhibition is -5.92%.

Take `CCC(c1nnnn1-c1ccc2c(c1)OCCO2)N1CCN(c2ccc(C(F)(F)F)cn2)CC1` (stereo not drawn): the inhibition was 24.4%.

For `CCOc1ccc(OCc2ccc(C(=O)Nc3cccc(C)n3)o2)cc1`, the inhibition was 16.1%.

As to `COc1ccc(C(=O)Nc2cccc(NC(=O)c3ccc(OC)cc3OC)n2)c(OC)c1`, the inhibition was 64.8% (active).

`COc1cccc(NC(=O)N(C)C[C@@H]2OCc3cn(nn3)CCCC(=O)N([C@@H](C)CO)C[C@H]2C)c1`: the inhibition is -3.32%.

Take `CC1=NOC(=O)/C1=C\c1ccccc1`: the inhibition was -15%.

Take `COc1ccc(OCC(O)CNC(=O)Nc2ccc(Cl)cc2)cc1` (stereo not drawn): the inhibition is 12.9%.

Regarding `Cc1cc(N2CCN(C(=O)OC(C)(C)C)C[C@H]2C)ccc1N1CCN(Cc2ccccc2)[C@H](C)C1`, the inhibition is 8.39%.

Turning to `COc1ccc(C(=O)N(C)Cc2ccc(OC)c(OC)c2OC)cc1S(=O)(=O)N1CCOCC1`, the inhibition is -9.36%.

With `O=C(Nc1ccc(N2CCN(C(=O)C3CC3)CC2)cc1)c1cccs1`, the inhibition is 16.4%.

On to `Cc1ccc(-c2nc3c(Cl)cc(C(F)(F)F)cn3c2Cc2cccc(Cl)c2)cc1`, for which the inhibition is 3.71%.

Regarding `CCc1c(-c2ccc(F)cc2)ncn1Cc1cccc(-c2ccccc2)c1`, the inhibition is 34.5%.

Take `O=[N+]([O-])c1cc([N+](=O)[O-])c2cccnc2c1O`: the inhibition was 2.43%.

For `COc1ccc(N/N=C2/CCCCC2=O)cc1`, the inhibition was -11.3%.

For the molecule `CC(=O)c1ccccc1OCc1ccc(C(=O)c2ccccc2)cc1`, the inhibition was 71.8% (active).

As for `CCOc1ccc(-n2cnc3c(=O)[nH]c(N)nc32)cc1`, the inhibition was 0.45%.

For the molecule `Cc1ccc2cc(C)c(N3CCN(c4ccc(F)cc4)CC3)nc2c1`, the inhibition was -19.1%.

For `O=C(CN1CCN(c2ccc(O)cc2)CC1)NC1CCCc2ccccc21` (stereo not drawn), the inhibition is -0.58%.

Regarding `C[C@@H]1CN([C@@H](C)CO)S(=O)(=O)c2ccc(C#Cc3cccc(F)c3)cc2O[C@H]1CN(C)S(=O)(=O)c1cn(C)cn1`, the inhibition is 68.3% (active).

For the molecule `O=C(O)/C=C\C(=O)Nc1ccc(OCc2ccccc2)cc1`, the inhibition was 4.01%.

In the case of `CCCCNC(=O)CCn1nc(-c2ccc(Cl)cc2)ccc1=O`, the inhibition was -14.1%.

Turning to `Cc1ccc(CNC(=O)CCNS(=O)(=O)c2ccc(Br)s2)cc1`, the inhibition is 5.04%.

As for `Cc1cc(/C=N/NC(N)=O)c(C)n1C1CCCCC1`, the inhibition was -23.7%.

Regarding `CC(C)Nc1nnc(SC(C)C(=O)N(C)C2CCCCC2)s1` (stereo not drawn), the inhibition was -5.6%.

As for `COC(=O)Cc1nnn2c1[C@H](C)[C@H](c1ccccc1[N+](=O)[O-])OCC2`, the inhibition is 51.6% (active).

In the case of `O=C(NN=Cc1ccccc1O)NN=Cc1ccccc1O`, the inhibition was 53.9% (active).

For the molecule `O=C1C(=O)N(CCCN2CCOCC2)C(c2ccc([N+](=O)[O-])cc2)/C1=C(\O)c1ccc2c(c1)OCCO2` (stereo not drawn), the inhibition was 6.85%.

Take `O=C1c2ccccc2S(=O)(=O)N1CC(O)Cn1c2ccccc2c2ccccc21` (stereo not drawn): the inhibition was 62.3% (active).

Turning to `O=C(Cc1ccccc1)Nc1cccc(C(=O)N/N=C/c2ccco2)c1`, the inhibition was 7.95%.

As for `Cc1cc2c(nc1C)CCCN2C`, the inhibition was 0.43%.

In the case of `COC(=O)C1=C(C)N(Cc2ccc(F)cc2)C(=S)NC1c1cccc(Cl)c1` (stereo not drawn), the inhibition was 64.3% (active).

As for `O=C(Nc1ccncc1)Nc1ccc(F)cc1`, the inhibition was 57.8% (active).

For the molecule `O=C(O)CSCc1ccc(C(=O)O)o1`, the inhibition was 8.93%.

Consider `O=C(CSc1nc2cccc(F)c2c(=O)n1-c1ccccc1)Nc1ccc2c(c1)CCC2`, for which the inhibition was -17.1%.

`CC1Cc2[nH][nH]c(=O)c2C(C2CC2)O1` (stereo not drawn): the inhibition is -0.95%.

Take `CCc1ccc(NC(=O)Nc2ccncc2)cc1`: the inhibition was 6.77%.

On to `CC(C)(C)c1ccc(CN2C(=O)c3ccccc3S2(=O)=O)cc1`, for which the inhibition is 8.91%.

`Cc1ccc(CNC(=O)c2cccnc2Cl)cc1`: the inhibition is 0.77%.

Take `COC(=O)C[C@@H]1C=C[C@@H](NC(=O)c2ccc3c(c2)OCO3)[C@@H](CO)O1`: the inhibition is 8.18%.

Turning to `COc1ccc(S(=O)(=O)N2CCCCCC2)cc1C(=O)N(C)Cc1cccc(OC)c1OC`, the inhibition was 3.09%.

With `O=C(Nc1ccccc1)c1nnsc1S(=O)(=O)c1ccc(Cl)cc1`, the inhibition is 59.8% (active).

With `COC(=O)Nc1ccc(S(=O)(=O)Nc2cc(OC)nc(OC)n2)cc1`, the inhibition is -1.45%.

In the case of `CSc1nc(-c2ccccc2)nc(C(Cl)Cl)n1`, the inhibition is 58.9% (active).

With `Cc1ccc(F)c(S(=O)(=O)NC(=O)C2(C)CCN2C(=O)CCc2cccs2)c1` (stereo not drawn), the inhibition is -14.2%.

With `CSCCC(NC(=O)COc1ccccc1)C(=O)OCC(=O)c1cc2ccccc2o1` (stereo not drawn), the inhibition is 50% (active).

As for `CCOc1ccc(C(=O)NC(=S)Nc2ccc(NC(=O)C(C)C)cc2)cc1[N+](=O)[O-]`, the inhibition is 38.4%.

On to `Cc1ccc(NC(=O)COc2coc(CN3CCc4ccccc4C3)cc2=O)cc1Cl`, for which the inhibition was -6.95%.

In the case of `CCOc1ccc(C(=O)Nc2ccc(CN3CCOCC3)cc2)cc1Cl`, the inhibition was 3.95%.

With `COC(=O)Nc1nc2ccc(C(=O)C3CC3)cc2[nH]1`, the inhibition was -3.23%.

As for `O=S1(=O)c2ccc(Br)cc2-n2nncc2CN1Cc1cccc(Cl)c1`, the inhibition is 3.33%.

Consider `O=C(c1ccc(C(F)(F)F)cc1)N1CCC(=O)N([C@H](COCc2ccccc2)Cc2ccccc2)CC1`, for which the inhibition is 14.8%.

Turning to `O=C(CSc1nnc(-c2ccco2)o1)NCC(=O)c1ccccc1`, the inhibition was -36%.

Turning to `O=C(NCCC1=CCCCC1)c1ccc(-n2cncn2)cc1`, the inhibition was -0.95%.

In the case of `Cc1[nH]c2ccccc2c1C(=O)c1cc([C@H](NC(=O)OC(C)(C)C)C(C)C)sc1N`, the inhibition was -5.4%.

On to `CC(C)CC1C(=O)N(Cc2cn(CC3CCCCC3)nn2)CCS(=O)(=O)N1Cc1ccc(-c2ccc(Cl)cc2)cc1` (stereo not drawn), for which the inhibition was -15.1%.

As for `CCc1ccc2c(c1)NC(=O)C2(C)Cc1ccc(OC(F)(F)F)cc1` (stereo not drawn), the inhibition is 55.2% (active).

As to `Cc1cccc(NC(=O)CN2CCN(CC(=O)NCC3(N4CCCCC4)CCCCC3)CC2)c1C`, the inhibition is -28.3%.

Consider `O=C(NCc1ccccc1)[C@H]1CCCN1C(=O)[C@H]1CCCN1C(=O)c1cc(F)cc(F)c1`, for which the inhibition was -9.09%.

What is called inhibition is the change of the read-out against control, counted positive when it falls.

For the origin of these results see PubChem BioAssay AID624466 (The Scripps Research Institute Molecular Screening Center, 2012).
